Experiments:
[1] = tested on: SW620 cells (colon cancer); experiment: Cytotoxicity assay; type: cell-based; settings: Homo sapiens, SW-620, 48 h, read-out: Cytotoxicity (IC50) SW620
[2] = tested on: SW620 human colon cancer cells; experiment: Cell cycle analysis; type: cell-based; settings: 5 μM, 24-hour treatment, effect less pronounced for 7d and 11d compared to SAHA
In short: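 Controls were untreated cells and vehicle-treated cells (DMSO 0.05%). Data shown as histograms plus bar graphs.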

[3] = tested on: SW620 cells; experiment: Morphological changes; type: cell-based, human; settings: 5 μM, 24-hour treatment
In short: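 SW620 cells exposed to test compound at 5 μM for 24 h, then photographed on an imaging system through 20× or 40× objectives to record morphology.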

[4] = tested on: SW620 human colon cancer cells; experiment: Apoptosis assay; type: cell-based; settings: 5 μM, 24-hour treatment, early apoptosis levels exceeding those observed with SAHA
In short: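 Annexin V-FITC/PI dual staining, with untreated and vehicle (DMSO 0.05%) controls. Data presented as histograms with accompanying bar graphs.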

[5] = tested on: MDA-MB-231 cells (breast cancer); experiment: Cytotoxicity assay; type: cell-based, human; settings: read-out: Cytotoxicity (IC50) MDA-MB-231; MDA-MB-231 breast cancer; 48h; MTT

Compound | IC50 [1] [µM] | other results
COc1cccc2c1C(=O)c1c(O)c3c(c(O)c1C2=O)C[C@@](O)(C(=O)CO)C[C@@H]3O[C@H]1C[C@H](N)[C@H](O)[C@H](C)O1 [ADR, adriamycin, reference compound] | 0.56 ± 0.1 | 
O=C(NO)c1ccc(Cn2cc(Cn3cnc4ccccc4c3=O)nn2)cc1 [Compound 7a, N-Hydroxy-4-((4-((4-oxoquinazolin-3(4H)-yl)methyl)-1H-1,2,3-triazol-1-yl)methyl)benzamide] | 9.21 ± 0.72 | 
Cc1ccc2ncn(Cc3cn(Cc4ccc(C(=O)NO)cc4)nn3)c(=O)c2c1 [Compound 7b, N-Hydroxy-4-((4-((6-methyl-4-oxoquinazolin-3(4H)-yl)methyl)-1H-1,2,3-triazol-1-yl)methyl)benzamide] | 43.1 ± 4.55 | 
Cc1ccc2c(=O)n(Cc3cn(Cc4ccc(C(=O)NO)cc4)nn3)cnc2c1 [Compound 7c, N-Hydroxy-4-((4-((7-methyl-4-oxoquinazolin-3(4H)-yl)methyl)-1H-1,2,3-triazol-1-yl)methyl)benzamide] | 7.34 ± 0.94 | 
O=C(NO)c1ccc(Cn2cc(Cn3cnc4ccc(Cl)cc4c3=O)nn2)cc1 [Compound 7d, 4-((4-((6-Chloro-4-oxoquinazolin-3(4H)-yl)methyl)-1H-1,2,3-triazol-1-yl)methyl)-N-hydroxybenzamide] | 3.64 ± 0.31 | Cell cycle effect [2]: induced G2/M phase cell cycle arrest; Morphological changes [3]: induced characteristic apoptotic morphological alterations; Pro-apoptotic effect [4]: significantly induced early and late apoptosis
O=C(NO)c1ccc(Cn2cc(Cn3cnc4ccc(F)cc4c3=O)nn2)cc1 [Compound 7e, 4-((4-((6-Fluoro-4-oxoquinazolin-3(4H)-yl)methyl)-1H-1,2,3-triazol-1-yl)methyl)-N-hydroxybenzamide] | 5.87 ± 1.55 | 
O=C(NO)c1ccc(Cn2cc(Cn3cnc4cc(F)ccc4c3=O)nn2)cc1 [Compound 7f, 4-((4-((7-Fluoro-4-oxoquinazolin-3(4H)-yl)methyl)-1H-1,2,3-triazol-1-yl)methyl)-N-hydroxybenzamide] | 8.23 ± 2.04 | 
O=C(NO)c1ccc(Cn2cc(Cn3cnc4ccc(Br)cc4c3=O)nn2)cc1 [Compound 7g, 4-((4-((6-Bromo-4-oxoquinazolin-3(4H)-yl)methyl)-1H-1,2,3-triazol-1-yl)methyl)-N-hydroxybenzamide] | 20.8 ± 5.32 | 
O=C(NO)c1ccc(Cn2cc(Cn3cnc4cc(Br)ccc4c3=O)nn2)cc1 [Compound 7h, 4-((4-((7-Bromo-4-oxoquinazolin-3(4H)-yl)methyl)-1H-1,2,3-triazol-1-yl)methyl)-N-hydroxybenzamide] | 3.77 ± 1.87 | 
O=C(NO)c1ccc(Cn2cc(Cn3cnc4ccc(I)cc4c3=O)nn2)cc1 [Compound 7i, N-Hydroxy-4-((4-((6-iodo-4-oxoquinazolin-3(4H)-yl)methyl)-1H-1,2,3-triazol-1-yl)methyl)benzamide] | 5.52 ± 1.04 | 
O=C(/C=C/c1ccc(Cn2cc(Cn3cnc4ccccc4c3=O)nn2)cc1)NO [Compound 11a, (E)-N-Hydroxy-3-(4-((4-((4-oxoquinazolin-3(4H)-yl)methyl)-1H-1,2,3-triazol-1-yl)methyl)phenyl)acrylamide] | 5.07 ± 2.92 | 
Cc1ccc2ncn(Cc3cn(Cc4ccc(/C=C/C(=O)NO)cc4)nn3)c(=O)c2c1 [Compound 11b, (E)-N-Hydroxy-3-(4-((4-((6-methyl-4-oxoquinazolin-3(4H)-yl)methyl)-1H-1,2,3-triazol-1-yl)methyl)phenyl)acrylamide] | 9.82 ± 2.46 | 
Cc1ccc2c(=O)n(Cc3cn(Cc4ccc(/C=C/C(=O)NO)cc4)nn3)cnc2c1 [Compound 11c, (E)-N-Hydroxy-3-(4-((4-((7-methyl-4-oxoquinazolin-3(4H)-yl)methyl)-1H-1,2,3-triazol-1-yl)methyl)phenyl)acrylamide] | 11.7 ± 4.39 | 
O=C(/C=C/c1ccc(Cn2cc(Cn3cnc4ccc(Cl)cc4c3=O)nn2)cc1)NO [Compound 11d, (E)-3-(4-((4-((6-Chloro-4-oxoquinazolin-3(4H)-yl)methyl)-1H-1,2,3-triazol-1-yl)methyl)phenyl)-N-hydroxyacrylamide] | 3.15 ± 0.33 | Cell cycle effect [2]: induced G2/M phase cell cycle arrest; Morphological changes [3]: induced characteristic apoptotic morphological alterations; Pro-apoptotic effect [4]: significantly induced early and late apoptosis
O=C(/C=C/c1ccc(Cn2cc(Cn3cnc4ccc(F)cc4c3=O)nn2)cc1)NO [Compound 11e, (E)-3-(4-((4-((6-Fluoro-4-oxoquinazolin-3(4H)-yl)methyl)-1H-1,2,3-triazol-1-yl)methyl)phenyl)-N-hydroxyacrylamide] | 4.57 ± 3.54 | 
O=C(/C=C/c1ccc(Cn2cc(Cn3cnc4cc(F)ccc4c3=O)nn2)cc1)NO [Compound 11f, (E)-3-(4-((4-((7-Fluoro-4-oxoquinazolin-3(4H)-yl)methyl)-1H-1,2,3-triazol-1-yl)methyl)phenyl)-N-hydroxyacrylamide] | 5.34 ± 0.76 | 
O=C(/C=C/c1ccc(Cn2cc(Cn3cnc4ccc(Br)cc4c3=O)nn2)cc1)NO [Compound 11g, (E)-3-(4-((4-((6-Bromo-4-oxoquinazolin-3(4H)-yl)methyl)-1H-1,2,3-triazol-1-yl)methyl)phenyl)-N-hydroxyacrylamide] | 9.16 ± 0.08 | IC50 [5]: 9.07 ± 0.42 µM
O=C(/C=C/c1ccc(Cn2cc(Cn3cnc4cc(Br)ccc4c3=O)nn2)cc1)NO [Compound 11h, (E)-3-(4-((4-((7-Bromo-4-oxoquinazolin-3(4H)-yl)methyl)-1H-1,2,3-triazol-1-yl)methyl)phenyl)-N-hydroxyacrylamide] | 5.73 ± 0.76 | IC50 [5]: 5.55 ± 0.18 µM
O=C(/C=C/c1ccc(Cn2cc(Cn3cnc4ccc(I)cc4c3=O)nn2)cc1)NO [Compound 11i, (E)-N-Hydroxy-3-(4-((4-((6-iodo-4-oxoquinazolin-3(4H)-yl)methyl)-1H-1,2,3-triazol-1-yl)methyl)phenyl)acrylamide] | 28.5 ± 8.19 | 
O=C(CCCCCCC(=O)Nc1ccccc1)NO [SAHA, suberoylanilide hydroxamic acid, reference compound] |  | Cell cycle effect [2]: induced G2/M phase cell cycle arrest
